Test results published in ChEMBL document CHEMBL5154634, “A Modular Synthetic Route Involving N-Aryl-2-nitrosoaniline Intermediates Leads to a New Series of 3-Substituted Halogenated Phenazine Antibacterial Agents” (J Med Chem, 2021).
≈ marks a conversion by molar mass, not a printed value. Calls of active or inactive are those of the source. No cut-off for these calls is given here.

Tests used:
Staphylococcus aureus [1] = assay: Antibacterial activity against methicillin-resistant Staphylococcus aureus BAA-44 assessed as bacterial growth inhibition incubated for 16 hrs by broth microdilution susceptibility test; format: functional
In short: (§1)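 CLSI broth microdilution with 11 twofold dilutions (0.05–50 μM). Medium was LB for the staphylococci and BHI for VRE 700221. About 10^5 cells per well from a log-phase culture. […] DMSO vehicle up to 0.5% v/v. At least three independent experiments.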

J774 = assay: Cytotoxicity against mouse J774 cells assessed as reduction in cell viability […] by Alamar blue assay; format: toxicity, cell-based
HeLa = assay: Cytotoxicity against human HeLa cells assessed as reduction in cell viability incubated for 24 hrs by LDH release assay; format: toxicity, cell-based
In short: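 HeLa cells in DMEM with 10% FBS, treated at 70–80% confluence with 25, 50 and 100 μM for 24 h. LDH in supernatant measured by 30 min reaction at room temperature, then stop solution and absorbance at 490 nm. Controls: 2% Triton X-100 (maximum), medium only, DMSO vehicle. Three independent experiments.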

Staphylococcus aureus [2] = assay: Bactericidal activity against methicillin-resistant Staphylococcus aureus BAA-1707 planktonic cells assessed as planktonic eradication incubated for 24 hrs followed by incubation for overnight in fresh medium by Calgary biofilm device assay; format: functional
In short: (§2)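 Calgary biofilm device. Biofilms grown 24 h at 37 °C in TSB with 0.5% glucose, then challenged 24 h with twofold compound dilutions. 20 μL of challenge medium transferred into fresh TSB with 0.5% glucose and incubated overnight at 37 °C. MBC is the concentration with no visible turbidity. At least three independent experiments.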

[3] = system: Staphylococcus epidermidis; assay: Antibacterial activity against methicillin-resistant Staphylococcus epidermidis ATCC 35984 assessed as bacterial growth inhibition incubated for 16 hrs by broth microdilution susceptibility test; format: functional
In short: (§3)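 CLSI broth microdilution with 11 twofold dilutions (0.05–50 μM). About 10^5 cells per well from a log-phase culture. DMSO vehicle up to 0.5% v/v. At least three independent experiments.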

Staphylococcus aureus [4] = assay: Antibiofilm activity against methicillin-resistant Staphylococcus aureus BAA-1707 biofilms assessed as biofilm eradication incubated for 24 hrs followed by incubation for 24 hrs in fresh medium by Calgary biofilm device assay; format: functional
In short: (§4)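 Calgary biofilm device. Mid-log culture diluted 1000-fold in TSB with 0.5% glucose; biofilms grown on pegs 24 h at 37 °C. Pegs washed and challenged with twofold compound dilutions for 24 h at 37 °C, then moved to fresh medium for 24 h. MBEC is the lowest concentration leaving wells non-turbid. At least three independent experiments.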

[5] = system: Mycobacterium tuberculosis; assay: Antibacterial activity against Mycobacterium tuberculosis CDC1551 assessed as bacterial growth inhibition incubated for 5 days by luminescence based analysis; format: functional; conditions: CDC1551, 120 h, time 5 day
In short: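 Bioluminescent Mtb-lux CDC1551 reporter grown in Middlebrook 7H9 with 0.05% Tween 80, 10% OADC and kanamycin to OD600 0.4–0.8, then diluted to OD600 0.02. Added to twofold drug dilutions (0.003–200 μM). Incubated 5 days at 37 °C, 5% CO2. Luminescence read against 1% DMSO and 10 μM rifampicin controls to give % growth inhibition. MIC taken from a modified Gompertz fit.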

Enterococcus faecalis [6] = assay: Antibacterial activity against Enterococcus faecalis OG1RF ATCC 47077 assessed as bacterial growth inhibition incubated for 16 hrs by broth microdilution susceptibility test; format: functional
Erythrocyte = assay: Hemolytic activity against human RBC at 200 uM measured after 1 hr; format: toxicity, cell-based
In short: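 2% hRBCs exposed to compound at 200 μM final, added from DMSO stock, for 1 h at 37 °C. Supernatant OD read at 405 nm. Hemolysis normalized between DMSO (0%) and Triton X (100%); three independent experiments.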

HepG2 = assay: Cytotoxicity against human HepG2 cells assessed as reduction in cell viability […] by Alamar blue assay; format: toxicity, cell-based
[7] = system: Mycobacterium tuberculosis; assay: Antibacterial activity against Mycobacterium tuberculosis H37Ra ATCC 25177 assessed as bacterial growth inhibition incubated for 7 days by absorbance based analysis; format: functional; conditions: H37Ra ATCC 25177, 168 h, time 7 day
In short: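 H37Ra grown 2 weeks in Middlebrook 7H9, then diluted to OD600 0.01. Compounds added in twofold dilutions, final 0.024–50 μM, with 0.5% DMSO and streptomycin as positive control. Incubated 7 days at 37 °C. MIC is the lowest concentration with no growth, with OD600 recorded. At least three independent experiments.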

Staphylococcus aureus [8] = assay: Antibacterial activity against methicillin-resistant Staphylococcus aureus clinical isolate 1 assessed as bacterial growth inhibition; format: functional
Staphylococcus aureus [9] = assay: Antibacterial activity against methicillin-resistant Staphylococcus aureus 156 assessed as bacterial growth inhibition; format: functional
Staphylococcus aureus [10] = assay: Antibacterial activity against methicillin-resistant Staphylococcus aureus clinical isolate 2 assessed as bacterial growth inhibition; format: functional
Staphylococcus aureus [11] = assay: Antibacterial activity against methicillin-resistant Staphylococcus aureus 147 assessed as bacterial growth inhibition; format: functional
Enterococcus faecalis [12] = assay: Bactericidal activity against […] Enterococcus faecalis OG1RF ATCC 47077 planktonic cells assessed as planktonic eradication incubated for 24 hrs followed by incubation for overnight in fresh medium by Calgary biofilm device assay; format: functional
In short: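 Calgary biofilm device in BHI. Biofilms grown 24 h at 37 °C and challenged 24 h with twofold compound dilutions. Challenge medium subcultured 1:10 into fresh BHI overnight at 37 °C. MBC is the concentration with no turbidity. At least three independent experiments.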

[13] = system: Staphylococcus epidermidis; assay: Bactericidal activity against methicillin-resistant Staphylococcus epidermidis ATCC 35984 planktonic cells assessed as planktonic eradication incubated for 24 hrs followed by incubation for overnight in fresh medium by Calgary biofilm device assay; format: functional; in short: as §2
Enterococcus faecium [14] = assay: Bactericidal activity against methicillin-resistant vancomycin-resistant Enterococcus faecium ATCC 700221 planktonic cells assessed as planktonic eradication incubated for 24 hrs followed by incubation for overnight in fresh medium by Calgary biofilm device assay; format: functional; in short: as §2
Enterococcus faecium [15] = assay: Antibiofilm activity against methicillin-resistant vancomycin-resistant Enterococcus faecium ATCC 700221 biofilms assessed as biofilm eradication incubated for 24 hrs followed by incubation for 24 hrs in fresh medium by Calgary biofilm device assay; format: functional; in short: as §4
[16] = system: Staphylococcus epidermidis; assay: Antibiofilm activity against methicillin-resistant Staphylococcus epidermidis ATCC 35984 biofilms assessed as biofilm eradication incubated for 24 hrs followed by incubation for 24 hrs in fresh medium by Calgary biofilm device assay; format: functional; in short: as §4
Staphylococcus aureus [17] = assay: Antibiofilm activity against methicillin-resistant Staphylococcus aureus BAA-44 biofilms assessed as biofilm eradication incubated for 24 hrs followed by incubation for 24 hrs in fresh medium by Calgary biofilm device assay; format: functional; in short: as §4
Enterococcus faecalis [18] = assay: Antibiofilm activity against Enterococcus faecalis OG1RF ATCC 47077 biofilms assessed as biofilm eradication incubated for 24 hrs followed by incubation for 24 hrs in fresh medium by Calgary biofilm device assay; format: functional
In short: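 Calgary biofilm device. Biofilms grown 24 h at 37 °C in BHI from mid-log culture diluted 1000-fold. Pegs washed and then challenged 24 h with twofold serial dilutions. Pegs moved to fresh BHI for 24 h recovery. MBEC = lowest concentration leaving no turbidity; at least three independent experiments.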

[19] = Dissociation constant, pKa of the compound at 125 uM by UV-vis spectrophotometric analysis; format: physicochemical
In short: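 Compound at 125 μM final in phosphate buffers (KH₂PO₄/Na₂HPO₄) in 1:1 water/methanol, pH 4.07–9.66; ammonium hydroxide added for pH above 9.80. UV-vis scans 200–800 nm to find λmax of phenol and phenolate forms. Absorbance at each λmax plotted against pH.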

Enterococcus faecium [20] = assay: Antibacterial activity against vancomycin-resistant Enterococcus faecium ATCC 700221 assessed as bacterial growth inhibition incubated for 16 hrs by broth microdilution susceptibility test; format: functional; in short: as §1
Staphylococcus aureus [21] = assay: Antibacterial activity against methicillin-resistant Staphylococcus aureus BAA-1707 assessed as bacterial growth inhibition incubated for 16 hrs by broth microdilution susceptibility test; format: functional; in short: as §3
[22] = Binding affinity to Fe2+ assessed as compound-Fe2+ complex formation by UV-vis spectroscopy
Staphylococcus aureus [23] = assay: Antibacterial activity against methicillin-resistant Staphylococcus aureus 138 assessed as bacterial growth inhibition; format: functional
Staphylococcus aureus [24] = assay: Antibacterial activity against methicillin-resistant Staphylococcus aureus 129 assessed as bacterial growth inhibition; format: functional

SMILES	MIC (Staphylococcus aureus [1])	IC50 (J774)	IC50 (HeLa)	MBC (Staphylococcus aureus [2])	MIC [3]	MBEC (Staphylococcus aureus [4])	MIC [5]	MIC (Enterococcus faecalis [6])	Activity (Erythrocyte)	IC50 (HepG2)	MIC [7]	MBC [13]	MBEC (Enterococcus faecium [15])	pKa at 125 µM [19]	MIC (Enterococcus faecium [20])	further results
Cc1c(Br)ccc2nc3c(O)cc(Cl)cc3nc12	0.3 µM (≈ 0.0971 µg/mL)	> 200 µM	> 100 µM	18.8 µM (≈ 6.08 µg/mL)	0.78 µM (≈ 0.252 µg/mL)	[…]	3.27 µM (≈ 1.06 µg/mL)	2.35 µM (≈ 0.76 µg/mL)	<= 1%	> 200 µM	6.25 µM (≈ 2.02 µg/mL)					
COc1cccc(OC)c1C(=O)N[C@@H]1C(=O)N2[C@@H]1SC(C)(C)[C@@H]2C(=O)O [METHICILLIN]																MIC (Staphylococcus aureus [8]): ≥ 37.5 µM; MIC (Staphylococcus aureus [9]): ≥ 37.5 µM; MIC (Staphylococcus aureus [10]): ≥ 37.5 µM; MIC (Staphylococcus aureus [11]): ≥ 37.5 µM
CN[C@H](CC(C)C)C(=O)N[C@H]1C(=O)N[C@@H](CC(N)=O)C(=O)N[C@H]2C(=O)N[C@H]3C(=O)N[C@H](C(=O)N[C@H](C(=O)O)c4cc(O)cc(O)c4-c4cc3ccc4O)[C@H](O)c3ccc(c(Cl)c3)Oc3cc2cc(c3O[C@@H]2O[C@H](CO)[C@@H](O)[C@H](O)[C@H]2O[C@H]2C[C@](C)(N)[C@H](O)[C@H](C)O2)Oc2ccc(cc2Cl)[C@H]1O [VANCOMYCIN]												2 µM (≈ 2.9 µg/mL)	>2000 µM			MBC (Enterococcus faecalis [12]): 11.7 µM (≈ 17 µg/mL); MBC (Enterococcus faecium [14]): 750 µM (≈ 1090 µg/mL); MBEC [16]: >2000 µM; MBEC (Staphylococcus aureus [17]): >2000 µM; MBEC (Enterococcus faecalis [18]): >2000 µM
Oc1cc(Cl)cc2nc3c(Cl)cc(Cl)cc3nc12	0.3 µM (≈ 0.0899 µg/mL)	> 200 µM	> 100 µM	18.8 µM (≈ 5.63 µg/mL)		75 µM	2.31 µM (≈ 0.692 µg/mL)	9.38 µM (≈ 2.81 µg/mL)	<= 1%	> 200 µM	3.13 µM (≈ 0.938 µg/mL)			6.89		
Oc1c(Br)c(Cl)c(Br)c2nc3c(Oc4ccccc4)cccc3nc12	0.1 µM (≈ 0.0481 µg/mL)	> 200 µM	> 100 µM	[…]	0.2 µM (≈ 0.0961 µg/mL)	1.56 µM	3.01 µM (≈ 1.45 µg/mL)	0.78 µM (≈ 0.375 µg/mL)	2.6%	> 200 µM	3.13 µM (≈ 1.5 µg/mL)	1.56 µM (≈ 0.75 µg/mL)	0.39 µM		0.15 µM (≈ 0.0721 µg/mL)	MBC (Enterococcus faecium [14]): 0.78 µM (≈ 0.375 µg/mL); MBEC (Enterococcus faecalis [18]): 75 µM
Oc1cc(Cl)cc2nc3ccccc3nc12					18.8 µM (≈ 4.34 µg/mL)									8.04	> 50 µM	MIC (Staphylococcus aureus [21]): 25 µM (≈ 5.77 µg/mL); Activity [22]: Active
COCCOCCOCCOCCSc1c(Br)c(O)c2nc3cccc(C)c3nc2c1Br					2.35 µM (≈ 1.39 µg/mL)									7.93	3.13 µM (≈ 1.85 µg/mL)	
CCSc1c(Br)c(O)c2nc3cccc(C)c3nc2c1Br	0.3 µM (≈ 0.128 µg/mL)	> 100 µM		50 µM (≈ 21.4 µg/mL)		200 µM	1.69 µM (≈ 0.724 µg/mL)	0.78 µM (≈ 0.334 µg/mL)	5.7%	> 200 µM		12.5 µM (≈ 5.35 µg/mL)	3.13 µM	7.88		MIC (Staphylococcus aureus [8]): 0.31 µM (≈ 0.133 µg/mL); MIC (Staphylococcus aureus [23]): 0.31 µM (≈ 0.133 µg/mL); MIC (Staphylococcus aureus [9]): 0.31 µM (≈ 0.133 µg/mL); MIC (Staphylococcus aureus [10]): 0.31 µM (≈ 0.133 µg/mL); MIC (Staphylococcus aureus [24]): 0.31 µM (≈ 0.133 µg/mL); MIC (Staphylococcus aureus [11]): 0.31 µM (≈ 0.133 µg/mL)
